Structures can show the parent of a compound that is named as a salt. Where two headings read alike, the source gives them in different places.
Experiments:
[1] = format: in vivo, mice; conditions: for CL/F / Vd/F / AUC(0-t) / MRT last / MRT inf / half-life / Cmax / Tmax / increase of metabolite AUC by propranolol: DLX 12 mg/kg p.o.; for CL/F / Vd/F / AUC(0-inf) / AUC(0-t) / MRT last / MRT inf / half-life / Cmax / Tmax / increase of metabolite AUC by propranolol: plasma; for AUC(0-inf) / AUC(0-t) / MRT last / MRT inf / half-life / Cmax / Tmax: male, mouse, po, 12 mg/kg; for AUC(0-t): AUC0-t; for MRT last: MRT0-t; for MRT inf: MRT0-∞; for increase of metabolite AUC by propranolol: peak area
Summary of the method: (§1)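 16 h later they received DLX 12 mg/kg p.o. in 0.5% methyl cellulose. Tail-vein blood (heparin) was taken at 0–24 h (9 points) and spun to plasma. Plasma was methanol-precipitated with IS and run by LC-MS against a DLX standard curve. Parameters came from noncompartmental analysis; ratios were taken between group means.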

Cyp2d = format: in vivo, mice; conditions: male, mouse, plasma, po, 12 mg/kg
Summary of the method: as §1

[2] = format: in vivo, mice
[3] = Cyp1a2-KO mice, Cyp2d+I (propranolol 30 mg/kg 16 h before)
[4] = Cyp1a2-KO mice, control (vehicle)
[5] = WT mice, Cyp2d+I (propranolol 30 mg/kg 16 h before)
[6] = Cyp1a2-KO, Cyp1a2-KO mice, Cyp2d+I (propranolol 30 mg/kg 16 h before)
[7] = Cyp1a2-KO, Cyp1a2-KO mice, control (vehicle)
[8] = KO + control compared with WT + control, not statistically significant
[9] = KO + inhibitor compared to KO + control
[10] = WT + inhibitor compared to WT + control

For CNCC[C@H](Oc1cccc2ccccc12)c1cccs1 [DLX, (3S)-N-methyl-3-(1-naphthyloxy)-3-(2-thienyl)propan-1-amine], the “AUC0-t ratio Cyp2d+I/Control” value ([1]; Cyp1a2-KO mice) was 2.29, the “AUC0-∞ ratio Cyp2d+I/Control” value ([1]; Cyp1a2-KO mice) was 2.26 and the “CL/F ratio Cyp2d+I/Control” value ([1]; Cyp1a2-KO mice) was 0.40. The “Cmax ratio Cyp2d+I/Control” value ([1]; Cyp1a2-KO mice) was 3.95, the “MRT0-t ratio Cyp2d+I/Control” value ([1]; Cyp1a2-KO mice) was 0.80 and the “MRT0-∞ ratio Cyp2d+I/Control” value ([1]; Cyp1a2-KO mice) was 0.76. The “T1/2 ratio Cyp2d+I/Control” value ([1]; Cyp1a2-KO mice) was 0.83, the “Tmax ratio Cyp2d+I/Control” value ([1]; Cyp1a2-KO mice) was 0.40 and the “Vd/F ratio Cyp2d+I/Control” value ([1]; Cyp1a2-KO mice) was 0.30. The CL/F [1, 3] was 2.94 ± 0.34 mg/(hr*μmol/L)/kg, the Vd/F [1, 3] was 15.44 ± 1.71 mg/(μmol/L)/kg and the CL/F [1, 4] was 7.32 ± 1.60 mg/(hr*μmol/L)/kg. The Vd/F [1, 4] was 51.03 ± 18.18 mg/(μmol/L)/kg, the “increase of AUC0-t by propranolol” value ([1]; KO + inhibitor vs KO + control) was 129% and the “increase of Cmax by propranolol” value ([1]; KO + inhibitor vs KO + control) was 295%. For the same compound, the “AUC0-t KO control/WT control ratio” value ([1]; KO control vs WT control) was 0.89, the “AUC0-∞ KO control/WT control ratio” value ([1]; KO control vs WT control) was 0.89 and the “CL/F KO control/WT control ratio” value ([1]; KO control vs WT control) was 1.18. The “Cmax KO control/WT control ratio” value ([1]; KO control vs WT control) was 0.56, the “MRT0-t KO control/WT control ratio” value ([1]; KO control vs WT control) was 1.14 and the “MRT0-∞ KO control/WT control ratio” value ([1]; KO control vs WT control) was 1.16. For the same compound, the “T1/2 KO control/WT control ratio” value ([1]; KO control vs WT control) was 1.04, the “Tmax KO control/WT control ratio” value ([1]; KO control vs WT control) was 1.81 and the “Vd/F KO control/WT control ratio” value ([1]; KO control vs WT control) was 1.28. For the same compound, the “increase of AUC0-t by propranolol” value ([1]; WT + inhibitor vs WT + control) was 304%, the “increase of Cmax by propranolol” value ([1]; WT + inhibitor vs WT + control) was 177% and the “AUC0-t ratio Cyp2d+I/Control” value ([1]; WT mice) was 4.04. The “AUC0-∞ ratio Cyp2d+I/Control” value ([1]; WT mice) was 4.01, the “CL/F ratio Cyp2d+I/Control” value ([1]; WT mice) was 0.30 and the “Cmax ratio Cyp2d+I/Control” value ([1]; WT mice) was 2.78. For the same compound, the “MRT0-t ratio Cyp2d+I/Control” value ([1]; WT mice) was 1.10, the “MRT0-∞ ratio Cyp2d+I/Control” value ([1]; WT mice) was 1.04 and the “T1/2 ratio Cyp2d+I/Control” value ([1]; WT mice) was 0.76. For the same compound, the “Tmax ratio Cyp2d+I/Control” value ([1]; WT mice) was 0.91, the “Vd/F ratio Cyp2d+I/Control” value ([1]; WT mice) was 0.26 and the “increase of AUC of DLX by propranolol” value ([1]; WT mice) was 3 folds. The CL/F [1, 5] was 1.88 ± 0.60 mg/(hr*μmol/L)/kg, the Vd/F [1, 5] was 10.27 ± 5.02 mg/(μmol/L)/kg and the CL/F ([1]; WT mice, control (vehicle)) was 6.19 ± 0.97 mg/(hr*μmol/L)/kg. For the same compound, the Vd/F ([1]; WT mice, control (vehicle)) was 39.87 ± 9.28 mg/(μmol/L)/kg, the AUC(0-inf) ([1]; Cyp1a2-KO) was 1.89 ± 0.39 µM·h and the AUC(0-t) [1, 6] was 4.23 ± 0.56 µM·h. For the same compound, the AUC(0-t) [1, 7] was 1.85 ± 0.39 µM·h, the MRT last [1, 6] was 4.61 ± 0.29 h and the MRT last [1, 7] was 5.73 ± 0.22 h. It also gave an MRT inf [1, 6] of 4.83 ± 0.27 h, an MRT inf [1, 7] of 6.39 ± 0.26 h and a half-life ([1]; Cyp1a2-KO, T1/2, Cyp1a2-KO mice, Cyp2d+I (propranolol 30 mg/kg 16 h before)) of 3.66 ± 0.24 h. The half-life ([1]; Cyp1a2-KO, T1/2, Cyp1a2-KO mice, control (vehicle)) was 4.43 ± 0.64 h, the AUC(0-inf) [1] was 2.12 ± 0.4 µM·h and the AUC(0-t) [1, 5] was 8.45 ± 2.46 µM·h. For the same compound, the AUC(0-t) ([1]; WT mice, control (vehicle)) was 2.09 ± 0.41 µM·h, the Cmax [1, 3] was 790 ± 210 nM and the Cmax [1, 4] was 200 ± 20 nM. The Cmax [1, 5] was 1000 ± 210 nM, the Cmax ([1]; WT mice, control (vehicle)) was 360 ± 50 nM and the MRT last [1, 5] was 5.51 ± 0.16 h. The MRT last ([1]; WT mice, control (vehicle)) was 5.02 ± 0.18 h, the MRT inf [1, 5] was 5.75 ± 0.21 h and the MRT inf ([1]; WT mice, control (vehicle)) was 5.52 ± 0.34 h. The half-life ([1]; T1/2, WT mice, Cyp2d+I (propranolol 30 mg/kg 16 h before)) was 3.32 ± 0.52 h, the half-life ([1]; T1/2, WT mice, control (vehicle)) was 4.28 ± 0.41 h and the Tmax [1, 3] was 1 ± 0.35 h. The Tmax [1, 4] was 2.5 ± 0.5 h, the Tmax [1, 5] was 1.25 ± 0.25 h and the Tmax ([1]; WT mice, control (vehicle)) was 1.38 ± 0.38 h. For the same compound, the AUC(0-inf) (Cyp2d; Cyp1a2-KO) was 4.27 ± 0.57 µM·h, the AUC(0-inf) (Cyp2d) was 8.5 ± 2.45 µM·h and the “decrease of DLX level in liver” value [2, 8] was 48%. The “decrease of DLX level in lung” value [2, 8] was 31%, the “increase of DLX level in kidney” value [2, 8] was 62% and the “increase of DLX levels in brain and testis” value [2, 8] was “around 25%”. The “increase of DLX level in liver” value [2, 9] was 3 folds, the “increase of DLX levels in other tissues (than liver)” value [2, 9] was “around 1.5 folds” and the “elevation of DLX level in liver by Cyp2d inhibitor” value ([2]; KO mice (discussion)) was 4.0 folds. For the same compound, the “increase of DLX level in kidney by Cyp2d inhibitor” value ([2]; KO mice (discussion)) was 3.9 folds, the “increase of DLX level in kidney” value [2, 10] was “Three-fold” and the “increase of DLX levels in epididymis, testis and brain” value [2, 10] was 1–2 folds. The “increase of DLX levels in liver and spleen” value [2, 10] was “around 90%”, the “elevation of DLX level in liver by Cyp2d inhibitor” value ([2]; WT mice (discussion)) was 1.9 folds and the “increase of DLX level in kidney by Cyp2d inhibitor” value ([2]; WT mice (discussion)) was 2.5 folds.

In the case of O=S(=O)(O)Oc1cccc2ccccc12 [M28, 1-naphthol sulfate], the “increase of metabolite AUC by propranolol” value ([1]; KO mice) is reported as 73%, the “increase of metabolite AUC by propranolol” value ([1]; WT mice) is reported as 103% and the “increase of metabolite abundance in kidney by Cyp2d inhibitor” value ([2]; WT + inhibitor vs WT + control, or KO + inhibitor vs KO + control) is reported as “over 65%”.
